FXIa inh = blocks human coagulation factor XIa protease activity; AID 798; purified FXIa, Boc-Glu-Ala-Arg-AMC fluorogenic substrate; hit rate 0.14% among 220,000; inhibition, % at 5 µM; P03951;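 active means inhibition of at least 40%; inactive means inhibition below 40%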;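 further: fluorescence of freed AMC excited at 355 nm; 0% = enzyme without compound and 100% = no enzyme blank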
Target sequence (P03951 19-387 limits assumed): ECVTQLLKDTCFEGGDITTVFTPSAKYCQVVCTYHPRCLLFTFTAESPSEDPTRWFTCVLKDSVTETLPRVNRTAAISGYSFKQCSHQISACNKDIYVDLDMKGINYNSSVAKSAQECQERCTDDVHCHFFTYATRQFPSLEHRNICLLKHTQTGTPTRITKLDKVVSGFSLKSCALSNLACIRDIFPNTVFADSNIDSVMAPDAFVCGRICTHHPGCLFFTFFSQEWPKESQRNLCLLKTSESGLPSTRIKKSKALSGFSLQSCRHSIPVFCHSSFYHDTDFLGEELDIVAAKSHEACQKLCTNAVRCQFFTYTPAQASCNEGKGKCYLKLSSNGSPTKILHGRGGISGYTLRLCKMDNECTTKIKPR
Target sequence (P03951 388-625 limits assumed): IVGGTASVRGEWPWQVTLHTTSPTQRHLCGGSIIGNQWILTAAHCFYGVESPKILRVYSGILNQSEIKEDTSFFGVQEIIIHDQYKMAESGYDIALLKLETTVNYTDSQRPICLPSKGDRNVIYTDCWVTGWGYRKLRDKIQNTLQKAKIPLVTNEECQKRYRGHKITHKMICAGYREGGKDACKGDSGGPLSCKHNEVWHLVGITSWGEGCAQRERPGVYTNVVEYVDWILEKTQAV
thrombin 1536 = inhibitors of human thrombin; P00734; AID 1046; alpha-thrombin, Boc-VPR-AMC fluorogenic substrate cleavage; hit rate 0.26% among 220,000; inhibition, % at 5 µM;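 active means inhibition at or above 40%; inactive means inhibition below 40%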;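 further: 0% = enzyme with no compound and 100% = wells without enzyme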
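Material: human alpha-thrombin enzyme / Medium: pH 7.5 Tris (50 mM) with NaCl 150 mM, Tween 20 0.05% / Compound: single-point dosing at 5 µM, 0.2% DMSO / Incubation: enzyme reaction carried out at room temperature / Detection: AMC fluorescence, 355/460 nm / Read-out basis: percent inhibition scaled between no-compound controls and no-enzyme blanks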
FXIIa inh 1536 = inhibitors of human coagulation factor XIIa; hit rate 0.3% among 220,000; inhibition, % at 5 µM; purified FXIIa, Boc-QGR-AMC fluorogenic substrate, 2 h; P00748; AID 800; in the data active means inhibition above about 40%;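 further: 0% = enzyme with no compound and 100% = blank without enzyme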
KLK5 inh = blocks human kallikrein 5 protease activity; Q9Y337; recombinant hK5, fluorogenic AMC substrate cleavage; inhibition, % at 5 µM; hit rate 0.59% among 210,000; AID 873;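 active means inhibition of 40% or more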;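 further: 0% = enzyme controls without compound and 100% = no-enzyme blanks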
Furin inh = inhibitors of human furin; P09958; purified furin, fluorogenic substrate cleavage; inhibition, % at 20 µM or 30 µM; hit rate 0.061% among 220,000; in the data active means inhibition above about 25%
* = called active by the depositor; · = not tested or not shown. Only some compounds are listed: those with a hit (about 1.1% of all), similar ones and a draw of the others.

SMILES	FXIa inh	thrombin 1536	FXIIa inh 1536	KLK5 inh	Furin inh
OC1C2(Cc3ccccc3)CN3CCN(C2)CC1(Cc1ccccc1)C3 (stereo not given)	-6.1	2.8	-4.3	110.3*	2.0
CCNC(=S)N1CCNC(=O)C1CC(=O)OC (stereo not given)	11.9	-6.3	3.8	-5.4	-8.5
COc1ccc(S(=O)(=O)NCCC(C)C)cc1OC	4.0	10.2	17.6	121.0*	-20.0
O=C(Nc1ccc(Cc2ccncc2)cc1)c1ccco1	31.0	40.0*	18.4	69.9*	-18.7
COCc1c(C(=O)OCc2nc(N)nc(Nc3ccccc3C)n2)oc2ccccc12	32.4	-2.4	51.3*	4.5	-30.0
O=C(COc1ccc2c(c1)OCO2)Nc1ccccc1C(F)(F)F	11.8	-3.4	-0.4	-20.0	-20.4
COc1ccc(NC(=O)C2CCC(=O)N2)cc1 (stereo not given)	2.8	-13.9	11.9	-15.7	-23.8
O=C(NC1CCCCC1)C(c1ccc2ncccc2c1)N(Cc1ccccc1)C(=O)c1ccc2c(c1)OCCO2 (stereo not given)	5.8	3.8	17.1	-0.8	-10.6
O=C(NCCN1CCOCC1)c1c[nH]c2ccc(S(=O)(=O)N3CCOCC3)cc2c1=O	3.0	-0.7	15.4	-10.6	-24.7
CC(=O)N1C(=O)/C(=C2\SC(=S)N(c3c(C)n(C)n(-c4ccccc4)c3=O)C2=O)c2ccccc21	-5.8	50.1*	5.6	9.6	-5.1
C/C(Cc1ccccc1)=N\NC(=O)CNC(=O)/C=C\c1ccccc1	50.8*	10.1	23.9	112.6*	-5.5
Cc1cccc(N2CCN(C(=O)c3cc4c(=O)n(C)c5ccccc5c4n3C)CC2C)c1 (stereo not given)	7.0	24.7	·	41.2*	-18.8
O=Cc1ccc(OCC(=O)Nc2ccccc2C(F)(F)F)cc1	32.8	31.3	63.8*	10.9	-4.5
COc1ccc(C2C(C#N)=C(N)N(c3ccccc3C#N)C3=C2C(=O)CCC3)cc1CN1CCCC1 (stereo not given)	-25.1	-3.2	-1.9	-11.5	-15.4
CC1(C)CC(=O)C(/C=N/n2cnc3ccccc3c2=O)=C(O)C1	6.8	4.9	23.8	-5.6	78.7*
COC(=O)Cc1c(C)nc2nc[nH]n2c1=O	-3.0	14.3	47.8*	53.8*	-14.3
Cc1nn(CC(=O)N2CCc3ccccc3C2)c(C)c1[N+](=O)[O-]	37.5	-0.7	85.3*	22.1	-10.1
COc1ccc(C2C(C(=O)Nc3ccccc3OC)=C(C)Nc3ncnn32)cc1 (stereo not given)	20.3	25.0	106.7*	45.4*	-28.8
Cc1ccc(/C(O)=C2\C(=O)C(=O)N(CC(C)O)C2c2ccccn2)cc1 (stereo not given)	-4.5	9.7	1.1	2.8	-9.0
COc1ccc(C2=NOC(COc3ccc([N+](=O)[O-])cc3)C2)cc1 (stereo not given)	2.4	2.0	11.6	1.6	-14.5
O=[N+]([O-])c1ccc(Nc2ccc(F)cc2)nc1	1.1	23.3	7.0	55.2*	1.7
COC(=O)/C(C#N)=C(/Nc1ccc(F)c(Cl)c1)C(F)(F)F	-1.0	-6.1	1.6	-5.0	-9.6
COc1ccc(/C=N/NC(=O)CN2CCN(Cc3ccccc3)CC2)cc1Br	-4.9	-2.6	7.3	5.2	-23.5
O=S(NC1CCCCC1)C12CC3CC(CC(C3)C1)C2 (stereo not given)	42.3*	2.8	62.4*	-13.2	-14.2
Cc1nn(C2CCS(=O)(=O)C2)c(C)c1C=O (stereo not given)	-2.8	0.1	4.0	-7.2	-11.9
SMILES	FXIa inh	thrombin 1536	FXIIa inh 1536	KLK5 inh	Furin inh
Cc1cc(Nc2ccc(Br)cc2)n2nc(C)nc2n1	4.2	6.0	9.9	7.6	-20.9
CCOC(=O)/C(C#N)=C/Nc1ccccc1OC(F)(F)F	9.3	0.6	4.3	3.7	0.2
Cc1cc2c(C)nc(N/N=C/c3ccc([N+](=O)[O-])cc3)nc2o1	12.7	12.0	8.7	49.5*	-3.0
O=C(C[n+]1ccc(/C=C/c2ccccc2)cc1)c1ccc2c(c1)OCCO2	-3.6	-10.0	-0.3	-4.1	1.4
O=[N+]([O-])c1ccc(N2CCCC2)cc1NC1CC1	9.3	11.6	9.1	44.4*	-0.8
CC1(C(=O)NCCCN2CCOCC2)Oc2cccnc2NC1=O (stereo not given)	-1.3	-1.9	6.2	·	-32.3
Cc1nnc(NC(=O)c2oc3cc(C)c(C)cc3c2C)s1	8.1	-1.4	13.7	-5.0	-7.3
O=C(COC(=O)C12CC3CC(CC(O)(C3)C1)C2)NCCc1ccc(Cl)cc1	-2.5	100.5*	8.3	0.2	-29.7
O=C(c1cn[nH]c1)N1CCc2c([nH]c3ccccc23)C1c1c(F)cccc1Cl (stereo not given)	0.3	2.2	14.8	75.1*	-30.0
O=C(N/N=C/c1ccc(OCc2cnc(Cl)s2)cc1)c1ccncc1	28.3	49.5*	66.2*	26.1	4.3
COC(=O)COc1ccc(S(=O)(=O)NCC2CCCO2)cc1Cl (stereo not given)	-5.2	-15.2	-5.5	-2.3	31.4*
